46 molecules from ChEMBL document CHEMBL1122989, “Quantitative structure-activity relationships in cytokinin agonistic and antagonistic pyrido[2,3-d]pyrimidine derivatives: insights into receptor topology” (J Med Chem, 1985) can be followed below.

A short description of assay [1]: Anticytokinin activity was evaluated by 50% of the callus growth on the medium with kinetin but without anti-cytokinin. Format: functional, Nicotiana tabacum. The settings on record: read-out: I50. The method in brief: (§1)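 Test compounds at several concentrations in basal medium containing kinetin; medium adjusted to pH 5.6 with 1 N NaOH and autoclaved at 1.0 kg/cm2 for 15 min. Callus growth was the read-out. I50 (µM) is the concentration giving 50% of the callus growth seen on kinetin medium without anticytokinin.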

The next assay has as its system Nicotiana tabacum. The experiment in a line: Effective concentration required for cytokinin activity for producing maximum response of callus yield. Format: functional. The method in brief:
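Callus growth assay run without kinetin, with test compounds at several concentrations in basal medium. Medium adjusted to pH 5.6 with 1 N NaOH and autoclaved at 1.0 kg/cm2 for 15 min. Callus yield was the read-out.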

Assay [2] is described as follows: Anticytokinin activity was evaluated by 50% of the callus growth on the medium with kinetin but without anti-cytokinin; Insoluble. It counts as functional, Nicotiana tabacum. The method in brief: as §1

Take `CSc1nc(NCc2ccccc2)c2cccnc2n1`: in assay [1], the IC50 worked out at 25.2 µM. As for `CCCCCCCNc1nc(SC)nc2ncccc12`, the IC50 in assay [1] was found to be 4.07 µM. In the case of `CSc1nc(Nc2ccc(C(=O)O)cc2)c2cccnc2n1`, in the assay on Nicotiana tabacum, the E50 came out at 12.5 µM. On to `CSc1nc(Nc2cccc(C(=O)O)c2)c2cccnc2n1`, for which the IC50 in assay [1] was 9.2 µM. In the assay with Nicotiana tabacum, `CSc1nc(Nc2ccc(C)c(C)c2)c2cccnc2n1` registered an E50 of 0.92 µM. For `CSc1nc(Nc2ccc(Cl)cc2)c2cccnc2n1`, the IC50 in assay [1] turned out to be 8.51 µM. In the assay on Nicotiana tabacum, `CSc1nc(Nc2cc(Cl)cc(Cl)c2)c2cccnc2n1` yielded an E50 of 0.84 µM.

Turning to `CSc1nc(Nc2cccc(C#N)c2)c2cccnc2n1`, the E50 in the assay with Nicotiana tabacum came to 2.15 µM. Regarding `CSc1nc(Nc2cccc(C(C)=O)c2)c2cccnc2n1`, in assay [1], the IC50 came out at 13.2 µM.

Turning to `COc1ccc(Nc2nc(SC)nc3ncccc23)cc1`, in assay [1], the IC50 turned out to be 9.42 µM. `CSc1nc(Nc2ccc(Br)cc2)c2cccnc2n1`: the IC50 in assay [1] stood at 5.75 µM. `CSc1nc(NCC(C)C)c2cccnc2n1`: in assay [1], the IC50 turned out to be 0.54 µM. `CSc1nc(Nc2cccc([N+](=O)[O-])c2)c2cccnc2n1`: the IC50 in assay [1] is 3.55 µM. Still for that read-out and setting: the value for `CCCCCNc1nc(SC)nc2ncccc12` was 0.65 µM; that for `CCC(CC)Nc1nc(SC)nc2ncccc12` was 2.72 µM. In the assay with Nicotiana tabacum, `CSc1nc(Nc2cccc(Br)c2)c2cccnc2n1` had an E50 of 2.38 µM. On to `C=CCNc1nc(SC)nc2ncccc12`, for which, in assay [1], the IC50 was 0.4 µM. `CSc1nc(Nc2cccc(C)c2)c2cccnc2n1` came in with an E50 in the assay with Nicotiana tabacum of 1.58 µM. In the case of `CCC(C)Nc1nc(SC)nc2ncccc12` (stereo unspecified), the IC50 in assay [1] was 0.86 µM. As to `CCCNc1nc(SC)nc2ncccc12`, in assay [1], the IC50 turned out to be 0.27 µM. On the same count and under the same terms, the value for `CSc1nc(NC2CCC2)c2cccnc2n1` was 0.72 µM. Regarding `CSc1nc(Nc2cc(C)cc(C)c2)c2cccnc2n1`, the E50 in the assay with Nicotiana tabacum is 2.82 µM. With `CSc1nc(Nc2ccccc2)c2cccnc2n1`, the IC50 in assay [1] came out at 15.8 µM. On the same count and under the same terms, the value for `CCOCCNc1nc(SC)nc2ncccc12` was 7.59 µM. In the assay with Nicotiana tabacum, `CSc1nc(Nc2cc(C)ccc2C)c2cccnc2n1` came in with an E50 of 0.96 µM.

As to `CSc1nc(Nc2ccccc2C)c2cccnc2n1`, in the assay on Nicotiana tabacum, the E50 amounted to 3.59 µM. Consider `CSc1nc(NC2CCCCC2)c2cccnc2n1`, for which the IC50 in assay [1] is 5.65 µM. On the same count and under the same terms, in the case of `CSc1nc(NC2CCCC2)c2cccnc2n1` it was 0.49 µM; in that of `CSc1nc(Nc2ccc(F)cc2)c2cccnc2n1`, 2.62 µM. Turning to `CNc1nc(SC)nc2ncccc12`, in assay [1], the IC50 was 2.92 µM.

In the assay on Nicotiana tabacum, `CSc1nc(Nc2cccc(I)c2)c2cccnc2n1` came in with an E50 of 5.2 µM. In turn, `CSc1nc(Nc2ccc(I)cc2)c2cccnc2n1` returned an E50 in the assay on Nicotiana tabacum of 2.21 µM. For the molecule `CCOc1ccc(Nc2nc(SC)nc3ncccc23)cc1`, in assay [1], the IC50 worked out at 5.42 µM. Turning to `CSc1nc(Nc2cccc(O)c2)c2cccnc2n1`, the E50 in the assay with Nicotiana tabacum amounted to 5.44 µM.

On to `CSc1nc(Nc2ccc(C#N)cc2)c2cccnc2n1`, for which, in assay [1], the IC50 came to 7.56 µM. On to `CSc1nc(Nc2cccc(F)c2)c2cccnc2n1`, for which the E50 in the assay on Nicotiana tabacum is 3.39 µM. Consider `CSc1nc(Nc2ccc([N+](=O)[O-])cc2)c2cccnc2n1`, for which the I50 entry in assay [2] was “Insoluble”.

`CSc1nc(NC2CC2)c2cccnc2n1`: the IC50 in assay [1] worked out at 4.9 µM. For `CSc1nc(Nc2ccc(C(C)=O)cc2)c2cccnc2n1`, in assay [1], the IC50 came to 8.96 µM. Same read-out and setting: in the case of `COCCNc1nc(SC)nc2ncccc12` it was 2.53 µM; in that of `CCCCNc1nc(SC)nc2ncccc12`, 0.27 µM. On the same count and under the same terms, in the case of `CCc1ccc(Nc2nc(SC)nc3ncccc23)cc1` it was 7.15 µM. In the case of `CCc1cccc(Nc2nc(SC)nc3ncccc23)c1`, the E50 in the assay with Nicotiana tabacum stood at 1.91 µM. As to `CCCCCCNc1nc(SC)nc2ncccc12`, the IC50 in assay [1] is 3.33 µM.

In the assay on Nicotiana tabacum, `CSc1nc(Nc2ccc(Cl)cc2Cl)c2cccnc2n1` registered an E50 of 0.95 µM. For the molecule `CCCCC(CC)CNc1nc(SC)nc2ncccc12` (stereo unspecified), in assay [1], the IC50 turned out to be 15.8 µM.
